# Most compounds without a hit are left out; they make up all but 1.5% or so of the library.
# ZTA DNA inh = ZTA (EBV) inhibition in EBNA-1 counter-screen. P03206. ZTA-DNA binding, fluorescence polarization. inhibition, % at 11 µM. 0.15% of 320,000 active; in the data active = inhibition above about 33%
# LANA-H2B inh = blocks KSHV LANA binding to histone H2A/H2B. Q9QR71. inhibition, % (test concentration not listed). cell-free LANA-H2A/H2B peptide, fluorescence polarization. 0.6% of 320,000 active; in the data active = inhibition mostly above about 10%, no sharp cut-off; inactive = mostly below about 6.7%
# EBNA-1 inhibitor = blocks EBNA-1 binding to DNA | 0.34% of 300,000 active | inhibition, % at 14.8 µM | EBNA-1 DNA binding, fluorescence polarization | AID 1950; in the data active = inhibition above about 28%
# A1 inh = inhibitors of the anti-apoptotic protein A1, read as caspase activation | 0.066% of 330,000 active | MEF A1-2A-BIM cells, Caspase-Glo 3/7 luminescence, 3 h; percent of clofoctol response, vehicle zero | caspase activation, % (no concentration beside the values) | AID 2462;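 active = over half of replicate activation scores above 10%, or exactly half above 10 with the replicate mean above 10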
# CSN deneddyl inh = CSN deneddylation inhibition; Purified CSN, SCF-Nedd8-OG deneddylation, fluorescence polarization; inhibition, % at 12.5 µM; 0.38% of 360,000 active; Q92905; AID 651999;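 active = pattern-corrected inhibition above about 35%, with an unprinted fluorescence ratio check between 0.5 and 1.5, limit read from the data, passing the limit was not always enough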;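 also: 0% = enzyme with substrate and 100% = substrate without enzyme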
# Target sequence (Q92905 whole entry, looked up, one chain of several): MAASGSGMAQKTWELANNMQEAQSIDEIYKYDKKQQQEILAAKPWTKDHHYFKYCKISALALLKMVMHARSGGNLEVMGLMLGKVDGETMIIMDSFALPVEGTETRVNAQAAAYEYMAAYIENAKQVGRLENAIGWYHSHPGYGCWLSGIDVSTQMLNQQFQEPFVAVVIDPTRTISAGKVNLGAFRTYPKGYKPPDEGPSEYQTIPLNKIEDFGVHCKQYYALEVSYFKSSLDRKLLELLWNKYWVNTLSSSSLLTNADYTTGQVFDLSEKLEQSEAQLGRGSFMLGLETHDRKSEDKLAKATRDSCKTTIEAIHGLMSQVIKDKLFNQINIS
#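 assay system = purified human Csn5 enzyme expressed in HEK293T cells | amount = 0.24 nM enzyme | buffer or medium = Tris/NaCl/DTT buffer, pH 7.5 | reagent = 10 nM SCFSkp2-Nedd8OG | compound = one concentration, 12.5 µM, 0.25% DMSO | times = 90 min reaction at room temperature | signal = FP | read-out basis = % inhibition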
# HNF4A DNA FP = change in binding of human HNF4 alpha to DNA; P41235; HNF4a-FITC DNA binding, fluorescence polarization, 1 h; activity change, % at 10 µM; 0.3% of 360,000 active; AID 1224865; in the data active = activity change above about 30%, passing the limit was not always enough
# * = called active by the depositor; · = no result given; + = active, no number; ! = a repeat was not active.
SMILES,ZTA DNA inh,LANA-H2B inh,EBNA-1 inhibitor,A1 inh,CSN deneddyl inh,HNF4A DNA FP
COc1ccc2c(c1OC)C(=O)OC2C1c2c(cc3c(c2OC)OCO3)CCN1C (stereo not drawn),-6.5,5.3*!,0.8,-0.6,1.0,-2.6
COc1ccccc1OCCOc1ccc(/C=C2/C(=N)N3OC(C)=CC3=NC2=O)cc1OC,-24.2,1.8,0.5,-0.1,50.2*,1.4
O=C(CC1SC(N2CCOCC2)=NC1=O)Nc1ccc(Cl)c(C(F)(F)F)c1 (stereo not drawn),·,21.8*,·,0.9,-5.8,2.3
O=[N+]([O-])c1cc(Cc2ccccc2)cc(C=Nc2ccc(N3CCOCC3)cc2)c1O,76.9*,0.1,39.8*,-0.4,-2.8,-2.1
CN1CCN(C(=O)c2cc3c(C(F)(F)F)nn(C)c3s2)CC1,2.6,17.4*,-1.3,0.1,-0.1,-3.3
O=C(Nc1ccccc1Cl)Oc1ccc(-c2ccccc2)cc1,0.8,-6.4,6.5,-1.7,4.8,5.7
N=c1n(CC(=O)c2ccc(Br)cc2)c2ccccc2n1Cc1ccccc1,12.8,4.2,·,0.1,1.8,0.8
Cn1cc(CC(=O)NCCCN2CCOCC2)c2ccccc21,-11.1,-0.2,-11.9,0.2,-0.5,-3.2
O=c1c2c(nc3cc(-c4ccc(Cl)cc4)[nH]n13)CCS2,22.2,7.4,11.1,-0.7,41.5*,-4.4
C/C(=N\N=C1\NC(=O)C(CC(=O)Nc2ccccc2F)S1)C1CCCCC1 (stereo not drawn),5.8,-0.6,12.1,-0.1,9.8,-1.1
Cc1cc(Cl)ccc1NC(=O)/N=C1/NC(=O)CS1,·,·,·,·,-3.2,5.5
Cn1nc(C(F)(F)F)c2cc(C(=O)NC3CC3)sc21,10.8,-1.6,-3.6,0.1,-1.6,2.3
Cc1csc2c(=O)[nH]cnc12,2.3,0.5,-0.8,0.5,-11.8,-1.9
O=C(Nc1ccccc1)c1cn2ccccc2n1,0.8,7.6,-3.3,-7.4,-5.0,-0.1
CCCS(=O)(=O)NC(=O)C1(C)CCCN(C(=O)c2cc(C)n(C(C)(C)C)n2)C1 (stereo not drawn),·,·,·,·,-1.9,-1.5
Nn1c(SCC(=O)Nc2c(F)cc(F)cc2Br)nnc1C1CCCCC1,5.3,-1.6,-15.0,1.2,107.6*,31.8
CN(C)c1ccc(C=C(C#N)C(=O)c2ccccc2)cc1Br,·,·,·,·,4.3,9.1
O=C(O)c1ccc(COc2ccccc2/C=C2/NC(=O)N(c3cccc(Cl)c3)C2=O)cc1,3.4,11.2,18.0,0.7,45.0*,-4.4
O=c1oc2ccccc2cc1-c1nc(-c2cccs2)cs1,10.3,-0.3,4.4,-0.8,-3.1,-71.4
CCOc1ccc(OCc2ccc(C(=O)NN=Cc3ccc[nH]3)cc2)cc1,·,-1.1,·,9.7*,-5.8,5.7
C/C=C\C=C/C(=O)Nc1cccc(C2=NOC3(C2)C[C@@H](C(N)=O)N(C(=O)/C=C/C=C\C)C3)c1 (stereo partly drawn),4.4,-0.9,1.1,2.6,64.5*,-41.5
CCOC(=O)c1ccc(-n2nc(C)cc2C)cc1,-22.5,-2.9,9.1,-6.5,-2.9,19.8
O=C(N/N=C/c1cccc(F)c1)c1c(O)c2ccccc2[nH]c1=O,5.2,+,-6.4,-1.9,-1.5,-1.4
Cc1ccc(S(=O)(=O)N2[C@@H](c3ccc(Cl)cc3)C(C(=O)OC(C)(C)C)=CC[C@H]2c2ccc(Cl)c(Cl)c2)cc1,·,·,·,·,144.0*,-4.2
COc1ccc(CCNC(=O)CS(=O)Cc2nc(-c3ccccc3Cl)oc2C)cc1OC (stereo not drawn),1.1,17.0*,-3.9,-0.8,2.0,2.7
CC(C)(C)C(=O)N(Cc1ccc(Cl)cc1)c1cnccn1,-3.3,-1.7,-3.2,1.1,2.4,-1.9
O=C(O)CCc1nnc(SCC(=O)Nc2cccc(C(F)(F)F)c2)[nH]c1=O,-17.7,-7.1,2.2,1.3,-2.8,0.3
CCCCC[C@@H]1C=C(C(=O)O)[C@H](c2ccc(Cl)c(Cl)c2)N1S(=O)(=O)c1ccc(C)cc1,·,120.0*,·,0.1,14.7,-5.0
CC[C@@H]1C=C(C(=O)O)[C@H](c2ccc(Cl)c(Cl)c2)N1S(=O)(=O)c1ccc(C)cc1,·,-0.8,·,-0.5,1.7,-2.6

# From PubChem
